PMI act hi M6P = increases human PMI activity with near-saturating mannose 6-phosphate; coupled PMI enzyme assay, resazurin fluorescence, 20 min; active compounds read high; 1 = untreated enzyme, 0 = substrate-free blank; P34949; AID 1216; 190,000 tested, 0.34% active; activation factor at 20 µM;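 active = activation factor of 2 or more at 20 µM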
Target sequence (P34949 whole entry, looked up): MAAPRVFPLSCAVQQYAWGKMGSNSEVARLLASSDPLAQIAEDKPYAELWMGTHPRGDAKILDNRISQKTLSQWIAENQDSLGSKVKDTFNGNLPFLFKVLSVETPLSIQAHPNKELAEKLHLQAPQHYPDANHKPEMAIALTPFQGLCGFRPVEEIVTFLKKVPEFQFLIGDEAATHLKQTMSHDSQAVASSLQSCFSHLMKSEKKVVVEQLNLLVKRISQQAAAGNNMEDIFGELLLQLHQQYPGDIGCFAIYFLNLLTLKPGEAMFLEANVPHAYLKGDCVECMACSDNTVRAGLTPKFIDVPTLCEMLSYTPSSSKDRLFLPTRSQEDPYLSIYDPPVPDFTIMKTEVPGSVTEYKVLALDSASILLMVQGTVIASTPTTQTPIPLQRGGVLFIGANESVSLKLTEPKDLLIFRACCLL
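Test system: human phosphomannose isomerase with PGI, G6PDH, diaphorase coupling enzymes; Amount: PMI at 15 ng/mL final; Reagent: Mannose-6-phosphate 1.0 mM (near-saturating) plus 0.22 mM NADP+; Timing: 20 min, room temperature; Technique: resorufin fluorescence at Ex 544/Em 590 nm; Dosing: 20 µM single dose.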
L major viab = inhibitors of Leishmania major promastigote growth. Leishmania major promastigotes, resazurin fluorescence viability. inhibition, % at 10 µM. 200,000 tested, 9% active; in the data active = inhibition above about 50%;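 note: promastigotes grown with compound for 44 hours at 28 °C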
HCT116 PTEN-null = PTEN-deleted cell growth suppression; viability, % at 10 µM; 140,000 tested, 1.2% active; AID 827; HCT116 PTEN-null viability, CellTiter-Glo, 60 h; active compounds read low;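 active = viability at or below a set limit, 4 SD under the median of all tested compounds, cut at about 3.7% in these data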;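 note: PTEN knockout HCT116 line with beta catenin targeted HCT116 as companion control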
bCat KO growth = beta-catenin-lacking colon tumor cell growth suppression; AID 818; viability, % at 10 µM; 140,000 tested, 1.5% active; HCT116 beta-catenin knockout viability, CellTiter-Glo, 60 h; active compounds read low;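 active = viability at or under a set limit, the compound median less 4 SD, cut at about 6% in these data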
PMI act = phosphomannose isomerase (human) activation; activation factor at 20 µM; AID 1214; 190,000 tested, 0.005% active; purified human PMI, coupled resazurin fluorescence, 20 min; active compounds read high; 1 = vehicle control, 0 substrate-free wells;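 active = activation factor of 2 or more at 20 µM, relative to plate controls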
Each line names hits and unclear results; the compound was inactive in the other large screens. Hits are enriched below; roughly 9.6% of the tested compounds scored in any of these assays.

CCOC(=O)C1(Cc2cccc(F)c2)CCN(Cc2cnn(CC)c2)CC1	none (no result: HCT116 PTEN-null, bCat KO growth)
CCCCC(CCC(=O)Nc1ccccc1C(=O)OCC)C(=O)O (stereo not drawn)	none
C(=N\Nc1nc2ccccc2[nH]1)/c1c[nH]c2ccccc12	L major viab 99
COc1ccc(-c2cc3ccccc3oc2=O)cc1NC(=O)c1ccc([N+](=O)[O-])o1	L major viab 85
O=c1c2cc(N3CCOCC3)ccc2[nH]c(=S)n1Cc1ccccc1Cl	none (no result: HCT116 PTEN-null, bCat KO growth)
O=C1OCC(CO)(CO)N=C1NNc1ccccc1Cl	PMI act hi M6P 2 (no result: HCT116 PTEN-null)
O=C(CSc1nc2ccccc2o1)N1c2ccccc2Sc2ccccc21	L major viab 82
COc1ccc(S(=O)(=O)NCC(c2cccnc2)N2CCN(c3ccccc3OC)CC2)cc1C (stereo not drawn)	L major viab 97.8
Cc1ccccc1C(=O)NC(=S)NCCN1CCOCC1	L major viab 83
O=C(CCCCCn1c(=S)[nH]c2ccc(N3CCOCC3)cc2c1=O)NCc1cccc(Cl)c1	none (no result: HCT116 PTEN-null, bCat KO growth)
COc1cc(OC)cc(C(=O)Nc2nc3ccccc3[nH]2)c1	L major viab 64.0
COc1cc(C=O)ccc1OCC(=O)N1CCCC1	none (no result: HCT116 PTEN-null, bCat KO growth)
CCN(CC)S(=O)(=O)c1cccc(NC(=O)c2cc3ccccc3o2)c1	L major viab 81
O=C(NCc1cccnc1)C(=O)NCC(c1ccco1)N1CCN(c2ccccc2)CC1 (stereo not drawn)	L major viab 52
NC(=NCCc1c[nH]c2ccccc12)NC(=O)c1ccc(Cl)cc1	L major viab 60 (no result: HCT116 PTEN-null, bCat KO growth)
Cc1nnc(SCC(=O)c2cc(C)n(-c3ccc4c(c3)OCO4)c2C)s1	L major viab 60.8
Cc1ccccc1S(=O)(=O)Cc1ccc(C(=O)NCCCOC(C)C)o1	none
O=C1c2ccc3c4c(ccc(c24)C(=O)N1CCCCO)C(=O)N(CCCCO)C3=O	L major viab 100 (no result: HCT116 PTEN-null, bCat KO growth)
CCOC(=O)c1ccc(NC(=O)COc2ccc(CNC3CCCCC3)cc2OC)cc1	L major viab 94 (no result: HCT116 PTEN-null, bCat KO growth)
COc1ccc(-c2csc(NC(=O)CSc3ccc(Br)cc3)n2)c(OC)c1	none
COC(=O)C1=C(C)N(c2ccc(C)c(C)c2)/C(=C/c2ccc(O)cc2)C1=O	L major viab 99 (no result: HCT116 PTEN-null, bCat KO growth)
Cc1ccc2nc(-c3ccncc3)c(NC3CCCCC3)n2c1	L major viab 65.4 (no result: HCT116 PTEN-null, bCat KO growth)
COc1ccc(OC)c(NC(=O)C2=C(C)Nc3ncnn3C2c2cccs2)c1 (stereo not drawn)	none
COc1ccc(-c2cc(=O)oc3cc(OCC(C)=O)ccc23)cc1	L major viab 63.6
COC(=O)c1ccc(NC(=S)N2CCN(Cc3ccccc3)CC2)cc1	none
CC(C)CNC(=O)COC(=O)Cc1ccc(Cl)cc1	none (no result: HCT116 PTEN-null, bCat KO growth)
Cc1ccc(S(=O)(=O)Nc2cc(C(C)C)c(O)cc2C)cc1	L major viab 76
Cc1ccc(C(=O)CSc2nc3ccccc3c(=O)[nH]2)cc1	none
COc1cc(NC(=S)NCCCN2CCOCC2)c(OC)cc1Cl	none (no result: HCT116 PTEN-null, bCat KO growth)
CCCCn1cnc2sc3c(c2c1=N)CCCC3	none
CSc1ccc(C(=O)C2CCCN(Cc3ccc(N4CCNC4=O)cc3)C2)cc1 (stereo not drawn)	none (no result: HCT116 PTEN-null, bCat KO growth)
CCOc1ccccc1OCCCC(=O)Nc1nc2ccccc2[nH]1	none (no result: HCT116 PTEN-null, bCat KO growth)
CC(=O)Nc1ccccc1OCC(=O)NCCc1ccc(Cl)cc1Cl	none
COc1cc(CNC(C)(C)CO)ccc1OCC(=O)Nc1ccc(Br)cc1	L major viab 101
COc1ccc(OC)c(C(c2nnnn2Cc2ccco2)N2CCN(C)CC2)c1 (stereo not drawn)	none (no result: HCT116 PTEN-null, bCat KO growth)
COCCNC(=O)/C(C#N)=C/C(C)=C/c1ccccc1	L major viab 73.5
O=C(CCCSc1nc(-c2ccco2)cc(C(F)(F)F)n1)Nc1ccc2c(c1)OCO2	none
CCCCCCn1c(N)c(C#N)c2ccc([N+](=O)[O-])cc2c1=O	none (no result: HCT116 PTEN-null, bCat KO growth)
NCCOc1ccc(C2CCCCC2)cc1	L major viab 100 (no result: HCT116 PTEN-null, bCat KO growth)
COc1cc(NC(=O)c2cc3c(Cl)nc4ccccc4c3s2)cc(OC)c1OC	L major viab 56.8
Cc1cccc(C)c1OCC(O)CNC(C)C (stereo not drawn)	none
CCc1ccccc1N/N=C(/C)c1c(O)cc(C)oc1=O	PMI act hi M6P 2.7 (no result: HCT116 PTEN-null, bCat KO growth)
O=C(NCCCN1CCOCC1)c1ccc(CSCc2cccc(Cl)c2)o1	L major viab 71.0 (no result: HCT116 PTEN-null, bCat KO growth)
Cc1cc(C)cc(N(CC(=O)NC2CC3CCC2C3)S(C)(=O)=O)c1 (stereo not drawn)	none
CN(C(=O)/C=C/c1ccc([N+](=O)[O-])s1)c1ccccc1	L major viab 98 (no result: HCT116 PTEN-null, bCat KO growth)
COc1ccc(C(=O)O/N=C(\N)Cc2ccc(Cl)c(Cl)c2)cc1OC	L major viab 81
O=S(=O)(c1ccc2c(c1)OCCO2)N1CCN(c2ncnc3sccc23)CC1	L major viab 60.2 (no result: HCT116 PTEN-null, bCat KO growth)
CCOC(=O)C(=CN(CCc1ccccc1)CC(=O)OC)C(=O)OCC	none
CCCCOc1ccc(/C=C/C(=O)NC2=Nc3ccccc3NC(C)=C2C(=O)OCC)cc1OC	none (no result: HCT116 PTEN-null, bCat KO growth)
CC(=O)c1ccc(OCC(=O)c2cc(C)n(-c3ccc4c(c3)OCO4)c2C)cc1	none
O=C(CSc1nnc(NC(=O)C2CC2)s1)Nc1ccc2c(c1)OCCO2	none (no result: HCT116 PTEN-null, bCat KO growth)
CC(Sc1ccc(Cl)cc1)C(=O)Nc1ccc2c(c1)OCO2 (stereo not drawn)	none
COCCn1cnnc1SCC(=O)Nc1sccc1C(N)=O	none (no result: HCT116 PTEN-null, bCat KO growth)
O=C1/C(=C/c2ccccn2)COc2ccccc21	L major viab 100.4 (no result: HCT116 PTEN-null, bCat KO growth)
COC(=O)c1cc(=O)n(CCc2ccc(OC)c(OC)c2)c(=Nc2ccc(F)c(Cl)c2)s1	L major viab 98, HCT116 PTEN-null 3.7, bCat KO growth 2.4
COc1ccc(C2Oc3ccccc3C3=C2C(c2cccs2)n2ncnc2N3)cc1 (stereo not drawn)	L major viab 69
N#CCCN(Cc1cccnc1)C(=S)Nc1ccc(OC(F)F)cc1	none (no result: HCT116 PTEN-null, bCat KO growth)
O=C(CSc1nc2[nH]ncc2c(=O)[nH]1)NCCc1ccccc1	none (no result: HCT116 PTEN-null, bCat KO growth)
C=CCc1ccc(OCCCCOc2ccc(C(=O)O)cc2)c(OC)c1	none (no result: HCT116 PTEN-null, bCat KO growth)
O=C(CSc1nnnn1C1CCCCC1)NCc1cccs1	none (no result: HCT116 PTEN-null, bCat KO growth)
CC(C)=CCC/C(C)=C/CCC(C)NCCN1CCNCC1 (stereo not drawn)	L major viab 100.5, HCT116 PTEN-null 1.8, bCat KO growth 1.8
C=CCSc1nc2ccccc2n1C(=O)/C=C/c1ccc(OC)c(OC)c1	L major viab 71, HCT116 PTEN-null 1.8, bCat KO growth 1.8
CCN(CC)S(=O)(=O)c1cc(C(=O)OCC(=O)Nc2cccc(C)c2C)ccc1F	none
CCSc1nnc(NC(=O)c2ccc3ccccc3n2)s1	none
O=C(C1CCN(C2CCN(C/C(Cl)=C/c3ccccc3)CC2)CC1)N1CCOCC1	L major viab 97 (no result: HCT116 PTEN-null, bCat KO growth)
CCN(Cc1cc2ccccc2[nH]c1=O)C(=O)c1cccnc1	none
c1ccc(-c2oc3ncnc(NCCCN4CCOCC4)c3c2-c2ccccc2)cc1	L major viab 100
Clc1ccc(CO/N=C2\CCCc3nonc32)c(Cl)c1	none
Cc1ccn(S(=O)(=O)c2ccc(C(C)(C)C)cc2)n1	L major viab 71.2
COc1ccc(OC)c(NC(=O)c2cccc(Cn3cc(Br)c([N+](=O)[O-])n3)c2)c1	L major viab 100.3
